# Experimental data as given in the RNAGym collection of RNA variant scans (doi:10.1126/science.aae0568).
# Variants at the floor of the assay were thinned out.
# B1: tRNA (parent)
# chain: GUUCCGUUGGCGUAAUGGUAACGCGUCUCCCUCCUAAGGAGAAGACUGCGGGUUCGAGUCCCGUACGGAACG
# Variants of: B1
# Assay: yeast fitness relative to wild type (ratio to wild type); higher = fitter; tRNA-Arg(CCU), competitive growth, 37 C, YPD
# Method in brief: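 Variants of the tRNA-Arg(CCU) gene, chemically synthesised with a 3% per-site mutation rate at 69 sites, were placed at the native genomic locus in Saccharomyces cerevisiae. The pooled strains were competed in YPD at 37°C for 24 hours in six parallel replicates. Gene amplicons from the start population and from each end population were read by 100-nucleotide paired-end sequencing. Darwinian fitness relative to wild type came from changes in genotype frequencies; genotypes needed ≥ 100 starting reads, and estimates < 0.5 were set to 0.5.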
row,Variant,yeast fitness
1,U3C C5G U19G C31A C46A G56A A57U,≤ 0.5
2,U3C G17U C31A,≤ 0.5
3,U3C C46A G56A,0.699
4,U3C G12A U28C G48C G63C,≤ 0.5
5,U3C C30A G51A,0.602
6,U3C G12A A45U A69C,≤ 0.5
7,U3C C30A A40U,0.634
8,U3C G25C C62U G68A,0.796
9,U3C G23C C27G G39A C66U,≤ 0.5
10,U3C C34A G44A U54A,≤ 0.5
11,U3C G9A U19C,0.816
12,U3C C5A U8A G25A A45G,≤ 0.5
13,U3C A69C,0.967
14,U3C C31U A43G A69U,0.733
15,U3C C27U C30U U53A A69C,≤ 0.5
16,U3C C31U C62G,0.665
17,U3C C11U G18C C66U,0.516
18,U3C C29U A36U C66U G67A,≤ 0.5
19,U3C C11A C27G C33A,0.579
20,U3C C22G G25A,1.02
21,U3C C30U G38A G44C U54A,≤ 0.5
22,U3C C34A G52A,≤ 0.5
23,U3C G44C A70C,0.602
24,U3C C4A A15C C27G C33U C61G,≤ 0.5

row,Variant,yeast fitness
1,U3C C31U G48A,0.734
2,U3C G9A,1.04
3,U3C G9C,0.712
4,U3C C29G G56A C62G C66G,≤ 0.5
5,U3C A45C G48A U54C,0.751
6,U3C A70C,0.993
7,U3C A70G,0.944
8,U3C G44C U59A,≤ 0.5
9,U3C C5G G67U,0.542
10,U3C C29G C30G A37C G39A,≤ 0.5
11,U3C C27G C49G,≤ 0.5
12,U3C A40C C61G,0.576
13,U3C G12C,0.716
14,U3C G12A A37C A45U G48C C66U G67C A70G,≤ 0.5
15,U3C C22G C62U,0.64
16,U3C C24U U26C G63A A65G,≤ 0.5
17,U3C C34A A37C G39A A45G C62U,0.534
18,U3C A43G,0.999
19,U3C A43U,0.987
20,U3C G9C C46U,0.567
21,U3C G25C G41C C46U A65U,≤ 0.5
22,U3C C46G C62A,0.564
23,U3C A40U C49A,0.577
24,U3C G50A G68C,0.609

row,Variant,yeast fitness
1,U3C C5G C11G A45C,≤ 0.5
2,U3C G23A U35G A42G,≤ 0.5
3,U3C A42C A65U,0.651
4,U3C G39A G67U,≤ 0.5
5,U3C G10C C27U,≤ 0.5
6,U3C G25C A37U G44A,0.705
7,U3C C5G C11G,≤ 0.5
8,U3C C49U A70C,0.751
9,U3C C24U A42C,0.663
10,U3C G12A A37C A45U G48C,0.591
11,U3C A40C A45C,0.502
12,U3C G9C C30G A43C,≤ 0.5
13,U3C G23A C30U C33A G41C A42U,≤ 0.5
14,U3C G39C G63A,0.533
15,U3C C24G C31G C61G,≤ 0.5
16,U3C C4G U7C A21C G23C C55A U64A A65C,≤ 0.5
17,U3C G10C C30U U54A,≤ 0.5
18,U3C C5G A15G,≤ 0.5
19,U3C C31U C61A,0.567
20,U3C G6C,0.753
21,U3C G6A,0.866
22,U3C G18A U53A U54G G63A,≤ 0.5
23,U3C C24G,0.642
24,U3C A40G C62U A65U,≤ 0.5

row,Variant,yeast fitness
1,U3C G6C A14U G25A G38A U47A A69C,≤ 0.5
2,U3C C27G G48C,0.522
3,U3C C22G C29A A42C,≤ 0.5
4,U3C C5U C33G C34U G38C U47A,≤ 0.5
5,U3C A40G,0.929
6,U3C A40C,0.935
7,U3C C33G C55U,≤ 0.5
8,U3C G6A G18C A45U G68A,≤ 0.5
9,U3C G39C,0.695
10,U3C C27G G39A C46U G67A,≤ 0.5
11,U3C G25C C34U G56A,≤ 0.5
12,U3C C5G A14U A43G G67C,≤ 0.5
13,U3C G23A,0.701
14,U3C C34A G44A G52A U53C C55U,0.527
15,U3C G25A A42C,≤ 0.5
16,U3C G9C A70U,≤ 0.5
17,U3C C31U A69U,0.782
18,U3C C4G U8G C34U A37G,≤ 0.5
19,U3C C24G G50C G68C,≤ 0.5
20,U3C C55A A65U,≤ 0.5
21,U3C A57C A65U,≤ 0.5
22,U3C C4A A45G,0.531
23,U3C C24A C29U G67U,0.522
24,U3C C22A,0.79

row,Variant,yeast fitness
1,U3C C22U,0.824
2,U3C C31U A42G,0.798
3,U3C C34U U53C,≤ 0.5
4,U3C A40U G58A A69C,0.656
5,U3C C11A C27G C33A A43C C46A A70U,0.528
6,U3C C24A C62A A65C,≤ 0.5
7,U3C G6A G18C C30U C31U G48A C55G G67A,≤ 0.5
8,U3C G12A C49U,0.569
9,U3C C5A G18C A45C G56C C60U G68U,≤ 0.5
10,U3C C11U G17A C49U,≤ 0.5
11,U3C C11G A37G,0.563
12,U3C A43U U53A,≤ 0.5
13,U3C C46U,0.892
14,U3C C27G,0.714
15,U3C C31G U59A,≤ 0.5
16,U3C G50A C61U,0.671
17,U3C G10A A40C C55G,≤ 0.5
18,U3C A65C,1
19,U3C A65U,0.997
20,U3C G12A C31G U59A,0.537
21,U3C C11U U53C,0.588
22,U3C A40G C46A,0.966
23,U3C G39C A43G G44C A45U C49G G67C,≤ 0.5
24,U3C G9A C34U A65U,≤ 0.5

row,Variant,yeast fitness
1,U3C C62G G68A,≤ 0.5
2,U3C C11G G41C,≤ 0.5
3,U3C A43U A45G A69C,≤ 0.5
4,U3C C4U G10A C30U C49U,0.598
5,U3C C27U G56A C61A,≤ 0.5
6,U3C A45U G50A,0.849
7,U3C C11A C27G C33A C46A,0.541
8,U3C G9A G68A,0.843
9,U3C C27G C33A G51A,≤ 0.5
10,U3C C11U A40U G58A,0.627
11,U3C C30G C31U C60G C61G,0.571
12,U3C C5G C24A,≤ 0.5
13,U3C A40U G63A A65G,0.549
14,U3C C22U A36U C62U,≤ 0.5
15,U3C G9C C11U C29G C30A U64G A69C,≤ 0.5
16,U3C C22G A70U,0.8
17,U3C C29G,0.679
18,U3C C29U,0.844
19,U3C C4U A15G U26A U32A C60G G67A,≤ 0.5
20,U3C C49G U59A,≤ 0.5
21,U3C C4U A20C A21U C27G A42U G52A,≤ 0.5
22,U3C G12C A37U G51A C62U,0.607
23,U3C G9A A20C C29U G50C U59G C62U G68A,≤ 0.5
24,U3C G9A A65G,0.888

row,Variant,yeast fitness
1,U3C G23C C62G,0.535
2,U3C C46A G48A C66U,0.629
3,U3C C30A A65G,0.702
4,U3C C33G C60A,≤ 0.5
5,U3C C46U A65U,0.739
6,U3C C55G,0.619
7,U3C C31U A40C,0.654
8,U3C G9A A42U A70U,≤ 0.5
9,U3C A43C C61U,0.707
10,U3C A43C C61A,0.612
11,U3C G38C A65U C66U,0.555
12,U3C G44C C60G,0.562
13,U3C G25A G68C A69G,1.08
14,U3C G18A U32G A37G A43C G51A,≤ 0.5
15,U3C C4G G12C G44C A57U,≤ 0.5
16,U3C G12C A20U C22G G50A C61A,≤ 0.5
17,U3C C31U G44A,0.721
18,U3C C5G G63C C66G,≤ 0.5
19,U3C A43U A45G G63A,≤ 0.5
20,U3C C5U A21G C34G,≤ 0.5
21,U3C G17C A40G U54C,0.59
22,U3C C30G A43C C60G C66G A69G,≤ 0.5
23,U3C G12A C29G C34U A36C C61A,0.587
